# Source: PubChem BioAssay
# HKDC1 inhibitor: HKDC1 hexokinase inhibitors, primary screen, biochemical, fluorescence, uHTS; inhibition, % at 20 µM; AID 493160, 2011; recombinant HKDC1, G6PDH/diaphorase resazurin coupled fluorescence; hit rate 0.16% among 340,000;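 active = inhibition above about 35% when tested at 20 µM, limit read from the data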;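 also: plate controls were DMSO wells with enzyme for no effect and DMSO wells lacking enzyme for full effect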
#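 System: Recombinant HKDC1 hexokinase | Amount: HKDC1 at 5 µg/mL | Reagent: Glucose with 1 mM ATP | Doses: Single 20 µM dose | Incubation: Reaction time 90 min, room temperature, protected from light | Signal: Coupled resazurin fluorescence, excitation 525 nm, emission 613 nm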
# PfG6PD inh: PfG6PD enzyme inhibitors, primary screen, biochemical, fluorescence intensity, uHTS. glucose-6-phosphate dehydrogenase-6-phosphogluconolactonase (Plasmodium falciparum 3D7). PfGluPho enzyme, NADPH resazurin-diaphorase fluorescence. inhibition, % at 20 µM. hit rate 0.78% among 350,000;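 active = inhibition reaching at least a set limit at 20 µM in the primary screen, cut at about 59% in these data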;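 also: 0% = DMSO wells with substrate and 100% = DMSO wells lacking glucose-6-phosphate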
# aDG glyco act: activators of alpha-DG glycosylation, primary screen, uHTS, Pro5-aDG cells, AlphaScreen; activation, % at 10 µM; alpha-DG glycosylation AlphaScreen (IIH6); 0% Pro5, 100% B10-LARGE cell signal; hit rate 0.22% among 360,000; AID 624168, 2012;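 active = activation of at least 8% versus controls, or a plate z-score of at least 8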;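 also: Pro5 are CHO cells carrying HIG-tagged alpha-DG that lacks glycosylation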
# Beta2AR agonist: beta2AR agonists driving receptor internalization, primary screen, cell-based, FAP fluorogen, flow cytometry | Beta-2 adrenergic receptor (Homo sapiens), P07550 | Am2.2-beta2AR cells | response, % (concentration not given with the values) | hit rate 0.43% among 340,000;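 active = response above a set limit, near 3 SD of response in nonfluorescent compounds, cut at about 42% in these data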
# Cardio protect: cardioprotection against H2O2-induced cell death, primary screen, uHTS, H9c2 cells, ATPLite luminescence. protection from H2O2 cell death, % at 20 µM. hit rate 0.63% among 360,000. H9c2 cardiomyocytes, H2O2 injury protection, 2 h;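 active = compounds giving at least 50% protection of heart cells from peroxide-induced death in the single-dose screen, raw or plate-pattern-corrected value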;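 also: 0% = DMSO wells with peroxide and 100% = DMSO wells without peroxide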
# UCH37 inh: inhibitors of human UCH37 deubiquitinase, primary screen, biochemical, Ub-AMC cleavage, fluorescence | inhibition, % (test concentration not listed) | hit rate 0.33% among 330,000 | purified proteasome/UCH37;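 active = mean inhibition over replicate wells above about 20%, limit read from the data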;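 also: 0% = compound-free wells with enzyme and 100% = wells lacking proteasome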
# Target sequence (Q9Y5K5 whole entry, looked up): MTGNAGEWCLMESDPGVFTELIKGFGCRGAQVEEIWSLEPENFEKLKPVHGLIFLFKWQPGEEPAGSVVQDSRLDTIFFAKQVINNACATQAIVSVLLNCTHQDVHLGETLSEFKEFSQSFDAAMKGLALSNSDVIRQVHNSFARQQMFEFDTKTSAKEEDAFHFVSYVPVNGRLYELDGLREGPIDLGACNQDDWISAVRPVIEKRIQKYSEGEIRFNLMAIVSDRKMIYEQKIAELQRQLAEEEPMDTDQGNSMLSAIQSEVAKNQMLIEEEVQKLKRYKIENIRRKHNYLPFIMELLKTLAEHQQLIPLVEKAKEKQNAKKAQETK
#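 Material: Human UCH37 enzyme supplied as purified proteasome complex | Schedule: 30 min compound-proteasome preincubation then 25 min substrate reaction, room temperature | Detection: AMC fluorescence from Ub-AMC cleavage, excitation 355 nm, emission 460 nm | Benchmarks: Wells without proteasome as full block, compound-free enzyme plus substrate as uninhibited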
# PfGluPho conf: PfG6PD inhibitors, hit retest, confirmation, biochemical, fluorescence intensity, single concentration | shares compounds with PfG6PD inh | recombinant PfGluPho, NADPH-diaphorase-resazurin fluorescence | inhibition, % at 20 µM | hit rate 34% among 2,400;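 active = inhibition of at least 50% at 20 µM in any single replicate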;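 also: 0% = DMSO with substrate and 100% = DMSO lacking glucose-6-phosphate substrate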
# Diaphorase 10uM: diaphorase inhibitors and chemical oxidizers, confirmation, counter-screen for P. falciparum G6PD inhibitor project, biochemical, fluorescence intensity, 10 µM NADPH; shares compounds with PfG6PD inh; diaphorase-coupled resazurin reduction, NADPH 10 uM; inhibition, % at 20 µM; hit rate 39% among 820; AID 504862, 2011;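 active = average inhibition reaching 50% or more with the compound at 20 µM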;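 also: resorufin red fluorescence formed as diaphorase reduces resazurin using NADPH; 0% = DMSO with enzyme and 100% = DMSO without enzyme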
# Diaphorase 30uM: diaphorase inhibitors and chemical oxidizers, confirmation, counter-screen for P. falciparum G6PD inhibitor project, biochemical, fluorescence intensity, 30 µM NADPH | shares compounds with PfG6PD inh | Diaphorase/resazurin coupled assay, resorufin fluorescence | inhibition, % at 20 µM | hit rate 29% among 820 | AID 504863, 2011;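 active = inhibition averaging 50% or more, tested at 20 µM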;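 also: 0% = DMSO with enzyme and 100% = DMSO wells lacking diaphorase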
# * marks the source's active call; other numbers are inactive results; i = inactive; . = no result given. Shown are actives, neighbours in structure and some others; about 2.1% of the full set was active somewhere.
SMILES,HKDC1 inhibitor,PfG6PD inh,aDG glyco act,Beta2AR agonist,Cardio protect,UCH37 inh,PfGluPho conf,others
CCOC(=O)c1cc(-c2ccccc2)sc1NC(=O)c1ccc(OC)c(OC)c1,-12,78*,0,4,-4,-282,47,
CCOc1ccc(CNc2ccc(N3CCCC3)cc2)cc1,19,95*,0,8,-14,4,81*,Diaphorase 10uM=27;Diaphorase 30uM=14
Oc1ccc2ccccc2c1N=Nc1ccccc1F,9,12,0,4,-6,2,.,
COCCN1C(=O)/C(=C2/C(=O)N(CC(=O)Nc3ccccc3Cl)c3ccccc32)SC1=S,0,-13,0,-5,3,7,.,
COc1cc(NCc2ccccc2)c2ncn(C(C)C)c2c1,7,61*,0,2,-6,2,56*,Diaphorase 10uM=-3;Diaphorase 30uM=-10
O=C(CCCOc1ccc(Cl)cc1Cl)N/N=C/c1ccccc1,-1,119*,0,-2,-12,.,86*,Diaphorase 10uM=88*;Diaphorase 30uM=71*
COc1cc(OC)c(C2CC(=O)N3CN(C)CSC3=C2C#N)cc1OC (stereo not drawn),9,61*,0,-58,0,8,34,
Cc1cc(C)cc(N2C(=O)c3nccnc3C2=O)c1,4,-23,0,-3,-2,7,.,
CCN(CC)CCCNc1ccc2ncn3c4ccc(O)cc4c(=O)c1c23,29,80*,0,-524,-1,.,-13,
Cc1ccc(NC(=O)C2=C(O)c3sccc3N(C)S2(=O)=O)cc1,2,-18,0,-10,-14,14,.,
O=S(=O)(c1ccccc1)N1CCN=C1SCc1cccc(Cl)c1,-4,82*,0,-1,-10,6,43,
COc1ccc(OC)c(C=NNC(=O)CC(=O)NCc2ccccc2)c1,.,.,.,.,.,i,.,
O=S(c1ccccc1O)S(=O)c1ccccc1O (stereo not drawn),-2,94*,0,-1,15,1,75*,Diaphorase 10uM=-15;Diaphorase 30uM=-9
COc1cc(SSc2cc(OC)cc([N+](=O)[O-])c2N)c(N)c([N+](=O)[O-])c1,2,112*,0,1,-16,14,100*,Diaphorase 10uM=-27;Diaphorase 30uM=-20
Cc1ccc(C2Oc3ccccc3C3=C2C(c2cccs2)n2ncnc2N3)cc1 (stereo not drawn),8,18,0,-8,-3,-5,.,
COc1ccc2[nH]c(=O)c(CN(Cc3nnnn3Cc3ccco3)C3CCCCC3)cc2c1,3,35,1,4,44,-1,.,
COc1ccc(C(C)=NNC(=O)c2sccc2-n2cccc2)cc1,.,.,.,.,.,-22,.,
Cc1cc(C)nc(SCC(=O)N/N=C/c2cccc([N+](=O)[O-])c2)n1,10,93*,0,-11,-4,.,30,
O=C(Nc1cccnc1)c1ccc(-c2ccccc2)cc1,-10,19,0,-6,-12,0,.,
C/C(C=NNC(=O)CN1CCN(Cc2ccccc2)CC1)=C\c1ccco1,.,.,.,.,.,8,.,
Cc1ccc(N(CC(=O)N/N=C/c2cccs2)S(C)(=O)=O)cc1Cl,4,106*,0,-2,-10,.,75*,Diaphorase 10uM=70*;Diaphorase 30uM=65*
CC(=O)Nc1cc2c(cc1[N+](=O)[O-])-c1ccccc1C2O (stereo not drawn),8,81*,1,-3,16,10,83*,Diaphorase 10uM=34;Diaphorase 30uM=6
Oc1ccccc1N=Cc1c(O)ccc2oc3c(c12)CCCC3,2,4,2,14,7,.,.,
O=C1c2ccccc2-c2onc3c(N4CCN(CCO)CC4)cc(N4CCN(C(=O)c5ccco5)CC4)c1c23,24,75*,-1,25,47,.,35,
Cc1ccc(C(C(=O)NC2CCCC2)N(C(=O)Cc2cccs2)c2ccc3c(c2)OCCO3)cc1 (stereo not drawn),-6,-7,0,-5,10,4,.,
SMILES,HKDC1 inhibitor,PfG6PD inh,aDG glyco act,Beta2AR agonist,Cardio protect,UCH37 inh,PfGluPho conf,others
CN(Cc1ccco1)S(=O)(=O)c1nnc(NC(=O)c2ccc(F)cc2)s1,-5,98*,0,3,-4,-2,83*,Diaphorase 10uM=72*;Diaphorase 30uM=55*
COc1cc(C=NNC(=O)c2ccncc2)c([N+](=O)[O-])cc1OC,.,.,.,.,.,9,.,
Cc1c(C(=O)NN=Cc2cccnc2)sc(=S)n1C,.,.,.,.,.,10,.,
O=C1C(=Cc2cccc(O)c2O)SC(=S)N1CCCN1CCOCC1,.,70*,0,.,34,.,50*,Diaphorase 10uM=-12;Diaphorase 30uM=-6
CCOC(=O)Nc1ccc(NCc2ccc(F)cc2)nc1N,32,98*,0,-97,-24,-4,79*,Diaphorase 10uM=11;Diaphorase 30uM=12
COc1ccccc1/C=N/NC(=O)CSc1ccc2ccccc2n1,3,119*,0,-3,0,.,85*,Diaphorase 10uM=97*;Diaphorase 30uM=86*
CC(=O)Nc1ccc(C=NNC(=O)c2cc(-c3ccco3)nc3ccccc23)cc1,.,.,.,.,.,-13,.,
CCC(C(=O)O/N=C(\N)c1ccccc1)c1ccccc1 (stereo not drawn),5,21,0,4,-2,2,.,
CC(C)C1=CC(=Nc2ccc(S(N)(=O)=O)cc2)C=C(C(C)C)C1=O,17,76*,0,0,-7,-2,36,
CCc1ccc(NC(=O)CC(C)=NNC(=O)COc2ccc(C)cc2Br)cc1,.,.,.,.,.,-1,.,
CCN(CC)CCn1c2ccccc2c(=O)c2c(O)ccc(O)c21,14,84*,0,-2,0,.,98*,Diaphorase 10uM=31;Diaphorase 30uM=30
Cc1ccc(C(=O)ON=C2CC3CCC2(C)[C@@]3(C)CBr)cc1 (stereo partly drawn),.,.,.,.,.,2,.,
CN(C(=S)Nc1ccc(Oc2ccccc2)cc1)c1ccc(O)cc1,6,78*,0,-13,-12,6,11,
CN1C(=O)CSc2ccc(NC(=O)N3CCc4ccccc43)cc21,-4,87*,0,11,26,3,60*,Diaphorase 10uM=45;Diaphorase 30uM=35
CC1CCc2[nH]c3ccc(C(=O)N(C)CC(=O)Nc4ccccc4C(F)(F)F)cc3c2C1 (stereo not drawn),5,110*,0,0,-7,4,63*,Diaphorase 10uM=53*;Diaphorase 30uM=34
[O-][N+]1=c2ccc(Nc3ccccc3)cc2=NC12CCCCC2,20,61*,0,-6,-12,13,0,
COc1cccc(/C=N/Nc2nc(-c3cccnc3)nc3ccccc23)c1,-1,15,0,9,2,.,.,
CCOc1ccccc1/C=N/NC(=O)Cc1csc(Nc2cccc(C(F)(F)F)c2)n1,1,69*,0,-18,-29,.,7,
